Measured values taken from ChEMBL document CHEMBL4152264, “Design, synthesis, antiproliferative activity and docking studies of quinazoline derivatives bearing 2,3-dihydro-indole or 1,2,3,4-tetrahydroquinoline as potential EGFR inhibitors” (Eur J Med Chem, 2018).

Assays:
MCF7 = test: Antiproliferative activity against human MCF7 cells after 72 hrs by MTT assay; assay type: functional, cell-based; conditions: MCF7, 72 h
[1] = Solubility of the compound in water; assay type: physicochemical; conditions: buffer
A549 = test: Antiproliferative activity against human A549 cells after 72 hrs by MTT assay; assay type: functional, cell-based; conditions: A549, 72 h
PC-3 = test: Antiproliferative activity against human PC3 cells after 72 hrs by MTT assay; assay type: functional, cell-based; conditions: PC-3, 72 h
Method in brief: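 Cells grown in MEM with 10% FBS. About 4×10³ cells per well seeded and incubated 24 h at 37 °C, 5% CO₂. Compounds added at indicated final concentrations for 72 h. MTT at 5 µg/mL final for 4 h at 37 °C. Formazan dissolved in DMSO, absorbance read at 492 nm with 630 nm reference. Tested three times; IC50 is the mean of two determinations.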

Structure (SMILES)	IC50 (MCF7) [µM]	solubility [1]	IC50 (A549) [µM]	IC50 (PC-3) [µM]
CC/C=C/C(=O)Nc1cc2c(N3CCc4ccccc43)ncnc2cc1O[C@@H]1CCOC1	8.84	Insoluble	10.9	9.59
COc1cc2ncnc(N3CCc4ccccc43)c2cc1NC(=O)/C=C/CN1CCN(C)CC1	6.43	–	5.36	9.18
COc1cc2ncnc(N3CCc4ccccc43)c2cc1NC(=O)/C=C/CN1CCOCC1	8.45	–	9.25	8.29
COc1cc2ncnc(N3CCc4ccccc43)c2cc1NC(=O)/C=C/CN(C)C	3.37	–	2.04	2.19
C=CC(=O)Nc1cc2c(N3CCc4ccccc43)ncnc2cc1OC	11.7	Insoluble	5.58	5.94
CC(C)/C=C/C(=O)Nc1cc2c(N3CCc4ccccc43)ncnc2cc1O[C@@H]1CCOC1	9.88	Insoluble	8.52	11.2
C=C(C)C(=O)Nc1cc2c(N3CCc4ccccc43)ncnc2cc1OC	11.1	Insoluble	7.32	4.83
O=C(/C=C/CN1CCCC1)Nc1cc2c(N3CCCc4ccccc43)ncnc2cc1O[C@@H]1CCOC1	4.25	–	6.51	5.78
COc1cc2ncnc(N3CCCc4ccccc43)c2cc1NC(=O)C=C(C)C	6.87	Insoluble	5.41	6.13
O=C(/C=C/CN1CCCCC1)Nc1cc2c(N3CCc4ccccc43)ncnc2cc1O[C@@H]1CCOC1	1.89	–	4.66	4.51
CCN(CC)C/C=C/C(=O)Nc1cc2c(N3CCc4ccccc43)ncnc2cc1O[C@@H]1CCOC1	4.98	–	5.22	5.78
O=C(/C=C/CN1CCC(CO)CC1)Nc1cc2c(N3CCCc4ccccc43)ncnc2cc1O[C@@H]1CCOC1	4.96	–	5.3	5.46
COc1cc2ncnc(N3CCCc4ccccc43)c2cc1NC(=O)/C=C/C(C)C	4.29	Insoluble	3.45	8.43
C/C=C/C(=O)Nc1cc2c(N3CCCc4ccccc43)ncnc2cc1O[C@@H]1CCOC1	5.93	Insoluble	10.8	9.35
C=C(C)C(=O)Nc1cc2c(N3CCc4ccccc43)ncnc2cc1O[C@@H]1CCOC1	14.7	Insoluble	16.6	4.91
COc1cc2ncnc(N3CCc4ccccc43)c2cc1NC(=O)/C=C/C(C)C	6.78	Insoluble	6.41	6.53
CCC/C=C/C(=O)Nc1cc2c(N3CCCc4ccccc43)ncnc2cc1O[C@@H]1CCOC1	4.23	Insoluble	7.32	11.8
CN1CCN(C/C=C/C(=O)Nc2cc3c(N4CCCc5ccccc54)ncnc3cc2O[C@@H]2CCOC2)CC1	7.18	–	5.87	9.45
CC(C)=CC(=O)Nc1cc2c(N3CCCc4ccccc43)ncnc2cc1O[C@@H]1CCOC1	11.1	Insoluble	7.91	9.02
CCN(CC)C/C=C/C(=O)Nc1cc2c(N3CCCc4ccccc43)ncnc2cc1OC	5.31	–	6.41	6.89
CC(C)=CC(=O)Nc1cc2c(N3CCc4ccccc43)ncnc2cc1O[C@@H]1CCOC1	15.7	Insoluble	3.67	4.62

Structure (SMILES)	IC50 (MCF7) [µM]	solubility [1]	IC50 (A549) [µM]	IC50 (PC-3) [µM]
CC/C=C/C(=O)Nc1cc2c(N3CCCc4ccccc43)ncnc2cc1OC	2.87	Insoluble	5.03	6.31
COc1cc2ncnc(N3CCc4ccccc43)c2cc1NC(=O)C=C(C)C	6.39	Insoluble	6.27	7.84
COc1cc2ncnc(N3CCCc4ccccc43)c2cc1NC(=O)/C=C/CN1CCN(C)CC1	8.56	–	7.83	6.26
CCC/C=C/C(=O)Nc1cc2c(N3CCc4ccccc43)ncnc2cc1OC	3.16	Insoluble	2.92	4.24
CC/C=C/C(=O)Nc1cc2c(N3CCCc4ccccc43)ncnc2cc1O[C@@H]1CCOC1	14.4	Insoluble	14.1	14.3
C/C=C/C(=O)Nc1cc2c(N3CCCc4ccccc43)ncnc2cc1OC	12.7	Insoluble	8.19	7.52
CN(C)C/C=C/C(=O)Nc1cc2c(N3CCCc4ccccc43)ncnc2cc1O[C@@H]1CCOC1	2.85	–	2.32	4.17
O=C(/C=C/CN1CCCC1)Nc1cc2c(N3CCc4ccccc43)ncnc2cc1O[C@@H]1CCOC1	2.31	–	2.23	1.51
COc1cc2ncnc(N3CCCc4ccccc43)c2cc1NC(=O)/C=C/CN1CCC(CO)CC1	5.74	–	6.97	7.15
C=CC(=O)Nc1cc2c(N3CCc4ccccc43)ncnc2cc1O[C@@H]1CCOC1	5.95	Insoluble	9.32	2.71
CCN(CC)C/C=C/C(=O)Nc1cc2c(N3CCc4ccccc43)ncnc2cc1OC	1.99	–	1.69	3.69
CCC/C=C/C(=O)Nc1cc2c(N3CCc4ccccc43)ncnc2cc1O[C@@H]1CCOC1	4.55	Insoluble	9.11	9.23
COc1cc2ncnc(N3CCCc4ccccc43)c2cc1NC(=O)/C=C/CN1CCCCC1	3.93	–	2.88	5.78
O=C(/C=C/CN1CCC(CO)CC1)Nc1cc2c(N3CCc4ccccc43)ncnc2cc1O[C@@H]1CCOC1	4.69	–	3.67	3.31
CN1CCN(C/C=C/C(=O)Nc2cc3c(N4CCc5ccccc54)ncnc3cc2O[C@@H]2CCOC2)CC1	5.35	–	6.09	4.21
C/C=C/C(=O)Nc1cc2c(N3CCc4ccccc43)ncnc2cc1OC	4.03	Insoluble	8.29	8.12
COc1cc2ncnc(N3CCCc4ccccc43)c2cc1NC(=O)/C=C/CN1CCCC1	3.19	–	2.23	1.74
O=C(/C=C/CN1CCCCC1)Nc1cc2c(N3CCCc4ccccc43)ncnc2cc1O[C@@H]1CCOC1	4.45	–	3.67	3.63
CCN(CC)C/C=C/C(=O)Nc1cc2c(N3CCCc4ccccc43)ncnc2cc1O[C@@H]1CCOC1	3.87	–	5.65	4.27
CC(C)/C=C/C(=O)Nc1cc2c(N3CCCc4ccccc43)ncnc2cc1O[C@@H]1CCOC1	4.68	Insoluble	6.82	8.51
